Source: PubChem BioAssay (several laboratories)
HSF1 inhib = HSF1 inhibition; NIH3T3-HGL HSE-luciferase, MG132-induced, luminescence 8 h; stronger effect = lower value; 300,000 compounds, 0.77% hits; AID 2098; activity change, negative = inhibition, % at 7.5 µM (by protocol);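 active = more than half of replicate wells show activity change below -50%, luminescence cut by over half; inconclusive = some wells, but at most half, below -50%; inactive = no replicate well below -50%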;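 note: luciferase reports HSF-1 transcriptional activity via heat shock element; 0% = median of DMSO wells and -100% = zero luminescence signal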
PolyA inh = inhibitors of polyadenylation in S. cerevisiae; S. cerevisiae SKY197-pL101 polyadenylation reporter, beta-gal luminescence; efflux-impaired pdr1/pdr3 knockout yeast; score 100 = 6 SD above DMSO; activity score, % at 12 µM; 300,000 compounds, 0.02% hits;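 active = lowest replicate activity score at least 50, where 100 means six control SD above control mean; inconclusive = lowest score under 50 but half or more replicates reach 50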;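 note: yeast exposed to compound for 9 h at 30 °C; higher score means more reporter readthrough which indicates perturbed polyadenylation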
PERK inh = human PERK inhibition, primary cell-based screen | Q9NZJ5 | CHO PERK-DD fusion, SEAP luminescence translation reporter | inhibition, % at 5.6 µM | 220,000 compounds, 0.17% hits | AID 1416;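 active = inhibition above the mean inhibition of all tested compounds plus 3 SD, set separately per screening campaign, cut at about 2.9% in these data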;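 note: PERK kinase domain activated by AP20187 dimerizer at 100 nM; 0% = DMSO with dimerizer and 100% = rapamycin at 8.4 µM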
AHR act = activators of human aryl hydrocarbon receptor; P35869; activation, % at 5 µM; 320,000 compounds, 2.5% hits; AHR-responsive luciferase reporter cells, luminescence; in the data active = activation above about 47%;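 note: 0% = vehicle wells and 100% = reference agonist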
STAT3 act = STAT3 signaling activation; activation (% of control), % at 5.6 µM; U3A cells, IL-6 STAT3-luciferase reporter, luminescence; 100% = signal with IL-6 EC80 alone; 190,000 compounds, 0.91% hits;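 active = activation above the screen-wide mean of compound activation plus 3 SD, cut at about 130% in these data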;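 note: 0% = background luminescence of wells with medium and substrate only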
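Material: STAT3-luciferase reporter U3A cells; Probe or stimulus: IL-6 (33 ng/mL); Incubation: compound pre-incubation 1 h before IL-6, then 6 h stimulation at 37 °C; Technique: luminescence from STAT3-driven luciferase reporter; Evaluation: % activation versus median of IL-6-stimulated wells; Controls: IL-6-only high control.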
Hsp70 activator = switches on Hsp70 transcription; HeLa Hsp70 promoter luciferase reporter, luminescence; scaled: vehicle 0, proteasome-inhibitor control 100%; activation, % at 10 µM; 200,000 compounds, 0.04% hits;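 active = activation above the mean across all tested compounds plus 3 SD, cutoff set per campaign, cut at about 5.5% in these data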;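 note: 100% = MG132 at 30 µM as the positive control and 0% = DMSO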
AHR act confirm = confirmation of human aryl hydrocarbon receptor activators; activation, % at 9 µM; shares compounds with AHR act; 2,300 compounds, 87% hits; human cells, AHR-responsive luciferase reporter, luminescence; in the data active = activation above about 49%;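 note: HepG2 hepatoma cells carrying a DRE-driven firefly luciferase reporter; 0% = vehicle wells and 100% = reference agonist wells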
PXR counter = counter-screen for AHR activators: human PXR activators; shares compounds with AHR act; cell-based PXR reporter, luciferase luminescence; activation, % at 11.6 µM; 2,300 compounds, 88% hits; AID 434939; in the data active = activation above about 11%;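 note: human hepatoma DPX-2 cells expressing full-length human PXR; 0% = DMSO and 100% = reference agonist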
Target sequence (O75469 whole entry, looked up): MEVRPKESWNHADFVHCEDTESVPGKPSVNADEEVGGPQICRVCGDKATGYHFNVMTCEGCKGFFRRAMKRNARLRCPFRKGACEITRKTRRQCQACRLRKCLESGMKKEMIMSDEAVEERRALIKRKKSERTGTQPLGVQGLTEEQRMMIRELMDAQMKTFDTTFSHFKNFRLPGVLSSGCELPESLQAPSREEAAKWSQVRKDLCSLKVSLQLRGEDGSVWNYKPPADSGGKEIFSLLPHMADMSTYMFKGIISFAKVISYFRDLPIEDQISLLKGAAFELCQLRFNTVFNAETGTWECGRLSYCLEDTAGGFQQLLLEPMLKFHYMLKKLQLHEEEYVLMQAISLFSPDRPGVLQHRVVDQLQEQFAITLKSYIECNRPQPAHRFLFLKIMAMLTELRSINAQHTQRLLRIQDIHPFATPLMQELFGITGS
* marks the source's active call; other numbers are inactive results; u = inconclusive; x = no result given. This is a sample that favours compounds with a hit; in the whole collection about 3.6% have one here.

SMILES | HSF1 inhib | PolyA inh | PERK inh | AHR act | STAT3 act | Hsp70 activator | AHR act confirm | PXR counter
CCCC1=[N+](CC)CCn2c(C)ccc21 | x | -3.6 | 0.9 | -1.4 | 92.0 | -0.4 | x | x
Cc1csc(NC(=O)CSc2ccc3nnc(-c4ccncc4)n3n2)n1 | -4.3 | 19.7 | 0.3 | 92.0* | 106.5 | 0.2 | 65.4* | x
Cc1nc2sccn2c(=O)c1S(=O)(=O)Nc1cccc(Cl)c1C | -1.4 | -11.6 | x | 2.9 | x | x | x | x
CCCCc1ncc(CN2CCC(CC3CCCCO3)(C(=O)OCC)CC2)[nH]1 (stereo unspecified) | -3.9 | 23.8 | 0.3 | 2.9 | 105.4 | -0.2 | x | x
CN(C)C(=O)c1ccc(Nc2ncnc3sc4c(c23)CCCCC4)cc1 | 5.8 | -3.8 | x | 8.4 | x | x | x | x
O=C(O)Cn1c(O)c(C2=c3ccccc3=NC2=O)sc1=O | 1.1 | -4.3 | x | 21.2 | x | x | x | x
COc1ccc(C(=O)OCC(N)=O)cc1[N+](=O)[O-] | 0.7 | 1.2 | 0.3 | -3.4 | 100.7 | -0.2 | x | x
S=C1NCCOCCNC(=S)NCCOCCOCCN1 | 0.7 | 8.1 | 1.5 | -0.7 | 107.3 | -0.4 | x | x
COc1c(CC=C(C)C)c(O)cc2oc(=O)c3c4ccc(O)cc4oc3c12 | 5.4 | -18.3 | x | -0.3 | x | x | x | x
Cc1cc(NC(=O)COC(=O)c2cnccn2)ccc1Br | x | x | x | 7.4 | x | x | x | x
CN(C)c1ccc(/C=N\NC(=O)c2csnn2)cc1 | 18.2 | 17.2 | 0.9 | 110.9* | 71.8 | 0.2 | 54.5* | 10.2*
O=c1[nH]ncc(N/N=C/c2ccccc2)c1Cl | -2.8 | 6.7 | -0.4 | -1.2 | 99.8 | -0.2 | x | x
Cn1c(N=Nc2ccccc2)nc2ccccc21 | -7.4 | -13.3 | -0.2 | 138.2* | 57.9 | -0.3 | 97.7* | 9.8
O=C(O)c1cc(S(=O)(=O)Nc2ccc3c(c2)OCCO3)c(Cl)cc1Cl | -68.6* | -4.6 | 0.8 | 82.9* | 86.9 | -0.3 | 14.8 | 13.7*
COc1ccc(OC)c(/C=N/N(CCC#N)C2=NS(=O)(=O)c3ccccc32)c1 | -8.2 | 21.2 | x | 8.0 | x | x | x | x
Cc1ccc(NC(=S)NC(=O)/C=C/c2ccco2)c(O)c1 | -10.0 | -6.3 | 0.2 | 12.0 | 97.4 | 0.3 | x | x
COc1ccc(C(=O)CSc2ccc3nnc(-c4cccnc4)n3n2)cc1 | -3.7 | 18.1 | 0.4 | 82.9* | 91.9 | -0.3 | 73.6* | 11.3*
O=C(Nc1ccccc1C(=O)NCCCN1CCOCC1)c1ccc(F)cc1 | -14.0 | -7.4 | x | -1.1 | x | x | x | x
Cc1cc(Nc2ccc(Br)c(C)c2)n2nc(C)nc2n1 | 0.6 | -14.6 | -0.3 | 84.8* | 88.9 | -0.4 | 46.3 | 12.2*
CCOc1ccccc1C1NC(=O)c2ccccc2O1 (stereo unspecified) | -2.8 | -5.6 | x | 2.6 | x | x | x | x
O=C(/C=C/c1ccccc1)c1c[nH]c2ccccc12 | 54.4 | -8.5 | 1.6 | 83.8* | x | x | 92.6* | 31.5*
COc1cc(/C=N/NC(=O)COc2ccc([N+](=O)[O-])cc2)ccc1OCC(=O)N1CCOCC1 | 2.4 | -29.8 | x | 16.1 | x | x | x | x
O=c1[nH]c2ccccc2nc1-c1ccccc1 | 0.3 | -14.1 | -1.7 | 101.3* | x | x | 84.0* | 11.1*
COc1ccccc1C(=O)Nc1c(C)cc(Br)cc1C | 3.7 | -0.2 | 0.4 | 11.5 | 103.6 | -0.5 | x | x
Cc1nc(NC(=O)c2ccco2)sc1C(=O)Nc1ccc(Br)cc1 | -2.8 | 0.3 | 0.3 | 108.4* | 120.9 | 0.4 | 144.8* | 79.5*
SMILES | HSF1 inhib | PolyA inh | PERK inh | AHR act | STAT3 act | Hsp70 activator | AHR act confirm | PXR counter
Oc1ccc(Cl)cc1C1=NNC(c2cc(Br)cc3c2OCOC3)C1 (stereo unspecified) | 8.1 | -7.4 | 0.0 | 30.4 | 91.1 | -0.1 | x | x
COCCNC(=O)C(=O)N/N=C/c1cccs1 | 4.9 | -13.8 | 1.4 | 8.3 | 98.8 | 0.1 | x | x
CC(=O)c1ccc(Nc2cc(C)nc3nc(C)nn23)cc1 | -17.1 | -8.1 | 1.2 | -0.4 | 99.1 | 0.0 | x | x
Cc1cccc(NS(=O)(=O)c2ccc(NC(=O)CN(c3cc([N+](=O)[O-])ccc3C)S(C)(=O)=O)cc2)c1 | 3.1 | -1.4 | 0.2 | 18.9 | 107.4 | -0.3 | x | x
CCN1CCN(C(=O)Cn2nc(C)c3sc4ccccc4c3c2=O)CC1 | -1.6 | 3.7 | x | 1.7 | x | x | x | x
CC(=O)Nc1ccc2cc3ccc(NC(C)=O)cc3nc2c1 | -1.4 | 9.7 | 1.1 | 107.0* | x | x | 81.2* | x
CC(C)(C)c1ccc(OCC(=O)N2CCN(c3ncccn3)CC2)cc1 | -0.8 | 17.0 | x | 7.1 | x | x | x | x
CNc1sc(C(=O)c2ccccc2F)c(N)c1-c1nc2ccccc2s1 | 6.5 | -32.3 | -0.9 | 89.9* | 112.4 | 0.1 | 87.6* | 48.0*
Fc1ccc(F)c(C2=NNC(=Nc3ccccc3F)SC2)c1 | 31.3 | -8.3 | -0.4 | 79.2* | 112.6 | -0.3 | 69.5* | 56.1*
CCN(CC)S(=O)(=O)c1cc(NC(=O)C2CC(=O)N(Cc3ccccc3)C2)ccc1Cl (stereo unspecified) | x | x | x | -0.5 | x | x | x | x
O=c1c2ccccc2cnn1-c1ccc(Cl)cc1 | 18.4 | -22.6 | 0.1 | 133.5* | 106.4 | 0.1 | 116.9* | 47.1*
CNC(=O)c1[nH]cnc1C(=O)Nc1ccc(OC)cc1 | 1.7 | -7.8 | 0.1 | 125.8* | x | x | 123.7* | 26.5*
O=c1c2[nH]c3ccc(F)cc3c2ncn1CCCn1ccnc1 | 16.6 | -15.3 | -0.1 | 95.7* | 86.1 | -0.5 | 81.4* | 17.5*
COc1cc(C2C3=C(CC(C)(C)CC3=O)Nc3ccccc3N2C(C)=O)cc(OC)c1OC (stereo unspecified) | -5.7 | -10.8 | x | 0.4 | x | x | x | x
c1cc2c(cc1Nc1nc(-c3ccc4c(c3)OCO4)cs1)OCCO2 | 8.7 | -1.8 | -1.5 | 25.3 | 91.5 | -0.2 | x | x
COc1ccccc1NC(=O)c1ccccc1C(=O)Nc1ccccc1OC | -2.1 | -13.4 | x | -0.7 | x | x | x | x
Cc1cc(C)cc(NC(=S)Nc2ccccn2)c1 | 11.6 | -29.3 | 0.6 | 90.9* | 126.8 | -0.3 | 111.6* | 26.7*
N/C(=N\OC(=O)c1cc(Br)ccc1Cl)c1ccccn1 | 19.0 | -42.4 | 1.1 | 108.3* | 118.5 | -0.2 | 61.3* | 12.3*
O=C(N/N=C\c1cc2c(cc1Cl)OCO2)c1cccnc1 | -2.1 | 6.7 | x | 80.0* | x | x | 79.3* | 13.3*
c1ccc2oc(-c3ccc4nc[nH]c4c3)nc2c1 | 30.3 | -14.4 | 0.8 | 97.1* | 93.2 | -0.1 | 146.8* | 14.1*
[O-]/C(=C(\C(=S)Nc1cccc2ccccc12)[n+]1ccccc1)c1ccc(OC(F)F)cc1 | x | x | 0.8 | x | 129.7 | -0.3 | x | x
Cc1ccc2cc3c(NC(=O)c4cccnc4)nn(C)c3nc2c1 | 4.6 | -0.5 | 0.7 | 114.0* | 93.1 | -0.2 | 93.4* | 13.7*
CN1C2C=C3C(C#N)=C(N)C(C#N)(C#N)C(c4ccc(Br)cc4)C3C1CC2 (stereo unspecified) | 2.7 | 9.4 | -0.5 | 110.1* | 102.3 | -0.1 | 78.5* | 106.7*
O=C(C[n+]1cc(Br)cc2ccccc21)c1ccccc1 | 7.1 | 5.0 | x | 93.4* | x | x | 96.3* | 103.3*
Brc1cccc2sc(N3CCN(c4ccccc4)CC3)nc12 | 13.9 | -1.4 | 0.4 | 91.2* | 101.6 | 0.2 | 108.3* | 18.5*
